Measured values from ChEMBL document CHEMBL1770071, “Multitargeted drugs discovery: balancing anti-amyloid and anticholinesterase capacity in a single chemical entity” (Bioorg Med Chem Lett, 2011).

Columns and labels:
Acetylcholinesterase = Acetylcholinesterase (Homo sapiens, UniProt P22303); assay: Inhibition of human serum AChE
Cholinesterase = Cholinesterase (Homo sapiens, UniProt P06276); assay: Inhibition of human serum BuChE
Method in brief: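 BuChE purified from human serum; activity read by Ellman's method. IC50 is the inhibitor concentration that cuts enzyme activity by 50%, taken as the mean of two independent measurements each run in duplicate.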

[1] = Inhibition of amyloid beta (1-42) aggregation at 10 uM by thioflavin T based fluorometric assay
Method in brief: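 Aβ1-42 self-induced aggregation, read by thioflavin T fluorescence, with Aβ1-42 to inhibitor ratio 5/1. Reported as % inhibition. Mean of two independent experiments, each in duplicate. Controls added compound to already-aggregated Aβ after ThT dilution to exclude ThT displacement.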

[2] = Neurotoxicity in human SH-SY5Y cells assessed as decrease in cell viability by MTT assay; type: toxicity, cell-based
Method in brief: (§1)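 SH-SY5Y human neuronal-like cells treated with compound alone for 24 h, with viability read by colorimetric MTT assay. IC50 is the concentration giving 50% inhibition of neuronal viability. Range tested 1–50 µM.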

SH-SY5Y [3] = assay: Neurotoxicity in human SH-SY5Y cells assessed as cell viability at 0.1 to 1 uM by MTT assay; type: toxicity, cell-based
SH-SY5Y [4] = assay: Neuroprotective activity in human SH-SY5Y cells assessed as inhibition of amyloid beta(1-42)-induced neurotoxicity at 1 uM incubated for 3 hrs by MTT assay; type: functional; set-up: scale not given: the % may be the effect or the level left
Method in brief: (§2)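 Human neuronal-like SH-SY5Y cells exposed for 3 h to Aβ1–42 pre-aggregated to oligomers, with compound present. Viability read by MTT colorimetric assay. Result expressed as % inhibition of oligomer-induced neurotoxicity, mean ± SD of at least two independent experiments.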

SH-SY5Y [5] = assay: Neuroprotective activity in human SH-SY5Y cells assessed as inhibition of amyloid beta(1-42)-induced neurotoxicity at 10 uM incubated for 3 hrs by MTT assay; type: functional; set-up: scale not given: the % may be the effect or the level left; method in brief: as §2
SH-SY5Y [6] = assay: Neurotoxicity in human SH-SY5Y cells assessed as decrease in cell viability at 1 to 50 uM by MTT assay; type: toxicity, cell-based; method in brief: as §1
SH-SY5Y [7] = assay: Neurotoxicity in human SH-SY5Y cells assessed as cell viability at 0.1 to 10 uM by MTT assay; type: toxicity, cell-based

Cholinesterase, sequence (P06276 whole entry): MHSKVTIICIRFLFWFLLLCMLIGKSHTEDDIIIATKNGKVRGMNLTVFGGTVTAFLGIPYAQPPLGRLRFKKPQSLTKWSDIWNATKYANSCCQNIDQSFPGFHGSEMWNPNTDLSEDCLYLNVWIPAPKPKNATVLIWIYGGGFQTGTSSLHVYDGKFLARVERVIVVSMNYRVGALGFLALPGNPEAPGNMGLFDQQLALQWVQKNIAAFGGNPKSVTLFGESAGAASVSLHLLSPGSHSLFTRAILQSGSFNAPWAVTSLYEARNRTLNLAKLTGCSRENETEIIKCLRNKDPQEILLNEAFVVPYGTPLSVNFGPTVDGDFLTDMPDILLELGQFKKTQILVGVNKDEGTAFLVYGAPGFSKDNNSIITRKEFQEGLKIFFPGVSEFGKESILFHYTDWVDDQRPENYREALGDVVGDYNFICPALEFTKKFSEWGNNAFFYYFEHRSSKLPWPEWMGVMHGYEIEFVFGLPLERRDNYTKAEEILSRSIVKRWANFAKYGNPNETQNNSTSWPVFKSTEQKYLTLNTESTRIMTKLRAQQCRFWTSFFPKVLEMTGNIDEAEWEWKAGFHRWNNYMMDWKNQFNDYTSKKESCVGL
Acetylcholinesterase, sequence (P22303 whole entry): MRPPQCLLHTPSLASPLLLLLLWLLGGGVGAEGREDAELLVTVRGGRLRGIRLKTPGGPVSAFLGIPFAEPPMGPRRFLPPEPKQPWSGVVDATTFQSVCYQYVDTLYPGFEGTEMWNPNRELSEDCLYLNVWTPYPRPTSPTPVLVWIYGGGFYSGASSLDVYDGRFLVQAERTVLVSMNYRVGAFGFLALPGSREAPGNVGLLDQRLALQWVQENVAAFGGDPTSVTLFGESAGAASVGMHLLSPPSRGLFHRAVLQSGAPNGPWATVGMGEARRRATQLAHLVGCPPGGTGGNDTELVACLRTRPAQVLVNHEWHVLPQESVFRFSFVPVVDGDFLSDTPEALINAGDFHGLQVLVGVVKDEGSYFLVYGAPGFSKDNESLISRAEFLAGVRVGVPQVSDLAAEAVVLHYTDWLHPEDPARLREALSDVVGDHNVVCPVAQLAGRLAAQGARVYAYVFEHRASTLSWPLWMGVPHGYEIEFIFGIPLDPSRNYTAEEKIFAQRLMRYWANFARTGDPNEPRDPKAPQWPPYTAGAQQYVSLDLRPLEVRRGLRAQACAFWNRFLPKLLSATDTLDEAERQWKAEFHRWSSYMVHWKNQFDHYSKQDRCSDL

Structure (SMILES) | IC50 (Acetylcholinesterase) [µM] | IC50 (Cholinesterase) [µM] | inhibition [1] [%] | IC50 [2] [µM] | Activity (SH-SY5Y [3]) | Activity (SH-SY5Y [4]) [%] | Activity (SH-SY5Y [5]) [%] | Activity (SH-SY5Y [6]) | Activity (SH-SY5Y [7])
O=C1C=C(NCCCNCc2cc3ccccc3o2)C(=O)C=C1NCCCNCc1cc2ccccc2o1 | 21.8 | 2.6 | 27.2 | 14.8 | Non-toxic | 25 | – | – | –
O=C1C=C(NCCCCCCNCc2cc3ccccc3o2)C(=O)C=C1NCCCCCCNCc1cc2ccccc2o1 | > 10 | 84.2 | 18.4 | – | – | – | – | – | –
COc1cc(CNCCCCCCNC2=CC(=O)C(NCCCCCCNCc3ccc(O)c(OC)c3)=CC2=O)ccc1O | 0.102 | 1.6 | 50.4 | – | – | – | – | – | –
CCN(CCCCCCNC1=CC(=O)C(NCCCCCCN(CC)Cc2ccccc2OC)=CC1=O)Cc1ccccc1OC [MEMOQUIN] | – | – | – | 19.4 | Non-toxic | 70 | 80 | – | –
O=C1C=C(NCCCNCc2ccc(-c3nc4ccccc4s3)cc2)C(=O)C=C1NCCCNCc1ccc(-c2nc3ccccc3s2)cc1 | 31.4 | 35.3 | 41.4 | – | – | – | – | – | –
COc1cc(/C=C/C(=O)CC(=O)/C=C/c2ccc(O)c(OC)c2)ccc1O | – | – | 34.4 | – | – | – | – | – | –
O=C1C=C(NCCCNCc2nc3ccccc3s2)C(=O)C=C1NCCCNCc1nc2ccccc2s1 | > 10 | > 10 | 16.2 | – | Non-toxic | 25 | – | Non-toxic | –
O=C1C=C(NCCCCCCNCc2nc3ccccc3s2)C(=O)C=C1NCCCCCCNCc1nc2ccccc2s1 | 22 | > 10 | 18.5 | – | – | – | – | – | –
O=C1C=C(NCCCCCCNCc2ccc(-c3nc4ccccc4s3)cc2)C(=O)C=C1NCCCCCCNCc1ccc(-c2nc3ccccc3s2)cc1 | 0.305 | 27.3 | 25.7 | – | – | – | – | – | –
COc1cc(CNCCCNC2=CC(=O)C(NCCCNCc3ccc(O)c(OC)c3)=CC2=O)ccc1O | 0.198 | 8.24 | 22 | – | – | 25 | – | Non-toxic | Non-toxic
